The values below come from ChEMBL document CHEMBL5126501, “Therapeutic potential for coxibs-nitric oxide releasing hybrids in cystic fibrosis” (Eur J Med Chem, 2021).

pIC50: −log10 of the molar value. A value given as a limit tells only on which side of the number the result lay.

For data set [1], the target named is T1, Prostaglandin G/H synthase 2 (Homo sapiens) (UniProt P35354).
T1 sequence (whole entry): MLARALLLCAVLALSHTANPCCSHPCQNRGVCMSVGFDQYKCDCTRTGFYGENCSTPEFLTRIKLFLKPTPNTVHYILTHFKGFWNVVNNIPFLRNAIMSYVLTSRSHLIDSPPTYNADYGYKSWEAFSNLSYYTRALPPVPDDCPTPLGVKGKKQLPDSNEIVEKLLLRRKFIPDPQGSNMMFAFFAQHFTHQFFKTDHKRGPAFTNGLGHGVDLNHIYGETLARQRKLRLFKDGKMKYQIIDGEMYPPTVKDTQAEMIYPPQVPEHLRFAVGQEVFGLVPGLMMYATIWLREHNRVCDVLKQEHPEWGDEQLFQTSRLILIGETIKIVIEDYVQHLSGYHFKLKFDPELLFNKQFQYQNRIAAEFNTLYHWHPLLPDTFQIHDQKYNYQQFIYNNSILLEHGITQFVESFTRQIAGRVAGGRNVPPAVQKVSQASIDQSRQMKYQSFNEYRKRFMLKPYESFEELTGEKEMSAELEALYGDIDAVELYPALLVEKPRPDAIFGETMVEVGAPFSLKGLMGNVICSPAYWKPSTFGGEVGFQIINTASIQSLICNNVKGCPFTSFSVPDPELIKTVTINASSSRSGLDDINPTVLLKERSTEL
The data set is described as follows: Inhibition of human recombinant COX-2 assessed as […] production at 10 uM using arachidonic acid as substrate preincubated for 10 mins followed by substrate addition and measured after 2 mins by enzyme immunoassay relative to control. The conditions noted are these: time 12.0 min. In short, it runs like this: (§1)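 PGE2 production was measured with test compound and compared with control samples to give % inhibition. Values are means of n = 3 experiments. IC50 was obtained by fitting a sigmoidal dose–response equation with variable slope.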

The subject of data set [2] is Aorta. The data set is described as follows: Vasorelaxant activity in KCl induced normotensive Wistar rat endothelium-denuded aortic rings contraction assessed as decrease in contractile tone. It counts as functional, tissue-based. In short, it runs like this:
(§2)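 Rat aortic rings were precontracted with KCl. Vasorelaxing efficacy (Emax) is the % reversal of the KCl-induced vasoconstriction. Potency is pIC50, the −log of the molar concentration giving 50% of Emax. ODQ was used to check for NO dependence.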

The subject of data set [3] is Mus musculus. The data set is described as follows: Analgesic activity against acetic acid induced mouse model assessed as number of writhes at 1 mg/kg, po measured after 30 mins by abdominal constriction test. It counts as functional. The conditions noted are these: 0.5 h. The method, boiled down: (§3)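 Mice were dosed orally, with carboxymethylcellulose (CMC) as vehicle, 30 min before an acetic acid (0.6%) challenge. Abdominal constrictions (writhes) were counted. Values are means of at least seven mice, and percent writhing reduction is relative to vehicle-treated mice. Statistics were P<0.05 and P<0.01 versus vehicle.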

For data set [4], the system named is Mus musculus. Kind of data set: Analgesic activity against acetic acid induced mouse model assessed as number of writhes at 10 mg/kg, po measured after 30 mins by abdominal constriction test. Type of data set: functional. As to conditions: 0.5 h. The method, boiled down:
as §3

The test system of data set [5] is Mus musculus. Kind of data set: Analgesic activity against acetic acid induced mouse model assessed as reduction in writhing at 1 mg/kg, po by abdominal constriction test. Type of data set: functional. Also noted: scale not given: the % may be the effect or the level left. The method, boiled down: as §3
For orientation: An intraperitoneal irritant provokes the stretching counted in writhing tests.

Data set [6] addresses T2, Prostaglandin G/H synthase 1 (Ovis aries, UniProt P05979).
T2 sequence (P05979 whole entry): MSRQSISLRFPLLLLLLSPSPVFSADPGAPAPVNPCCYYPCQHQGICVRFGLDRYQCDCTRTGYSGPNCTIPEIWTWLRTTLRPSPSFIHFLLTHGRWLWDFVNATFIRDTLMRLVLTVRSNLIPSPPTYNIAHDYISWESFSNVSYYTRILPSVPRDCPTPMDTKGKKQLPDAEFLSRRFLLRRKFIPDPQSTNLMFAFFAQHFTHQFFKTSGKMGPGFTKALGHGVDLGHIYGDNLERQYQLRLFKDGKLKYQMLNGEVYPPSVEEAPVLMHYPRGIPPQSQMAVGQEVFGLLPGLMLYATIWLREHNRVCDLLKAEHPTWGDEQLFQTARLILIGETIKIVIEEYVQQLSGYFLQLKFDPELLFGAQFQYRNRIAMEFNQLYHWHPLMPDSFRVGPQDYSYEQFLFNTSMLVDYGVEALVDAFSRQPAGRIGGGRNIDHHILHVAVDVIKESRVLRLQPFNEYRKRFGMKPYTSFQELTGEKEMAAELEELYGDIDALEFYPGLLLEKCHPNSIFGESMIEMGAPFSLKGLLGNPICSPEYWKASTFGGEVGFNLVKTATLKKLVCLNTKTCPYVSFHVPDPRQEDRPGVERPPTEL
Kind of data set: Inhibition of ovine COX-1 assessed as […] production using arachidonic acid as substrate preincubated for 10 mins followed by substrate addition and measured after 2 mins by enzyme immunoassay. In short, it runs like this: as §1

Data set [7] has as its system Mus musculus. Kind of data set: Analgesic activity against acetic acid induced mouse model assessed as reduction in writhing at 10 mg/kg, po by abdominal constriction test. On the set-up: scale not given: the % may be the effect or the level left. Type of data set: functional. In short, it runs like this: as §3
The test system of data set [8] is Aorta. The data set is described as follows: Vasorelaxant activity in KCl induced normotensive Wistar rat endothelium-denuded aortic rings contraction assessed as maximal vasorelaxing response at 10 uM relative to control. Type of data set: functional. The method, boiled down:
as §2

The subject of data set [9] is Mus musculus. The data set is described as follows: Analgesic activity against acetic acid induced mouse model assessed as number of writhes at 3 mg/kg, po measured after 30 mins by abdominal constriction test. It counts as functional. The conditions noted are these: 0.5 h. The method, boiled down:
as §3

Data set [10] has as its system Mus musculus. The data set is described as follows: Analgesic activity against acetic acid induced mouse model assessed as reduction in writhing at 3 mg/kg, po by abdominal constriction test. On the set-up: scale not given: the % may be the effect or the level left. Type of data set: functional. The method, boiled down:
as §3

For data set [11], the system named is Liver. Kind of data set: NO releasing activity in rat liver homogenate assessed as nitrite formation measured after 120 mins. As to conditions: tissue homogenate, 2 h. It counts as ADME, tissue-based. The method, boiled down: (§4)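 Compounds were incubated in rat liver homogenate. Inorganic nitrite and nitrate, the stable NO metabolites, were quantified over time, with the reading taken at 120 min of incubation.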

For data set [12], the system named is Liver. Kind of data set: NO releasing activity in rat liver homogenate assessed as nitrate formation measured after 120 mins. It counts as ADME, tissue-based. As to conditions: tissue homogenate, 2 h. The method, boiled down:
as §4

In data set [13] the test system is Mus musculus. Kind of data set: Analgesic activity against acetic acid induced mouse model assessed as number of writhes at 5 mg/kg, po measured after 30 mins by abdominal constriction test. Type of data set: functional. As to conditions: 0.5 h.
Data set [14] relates to Mus musculus. Kind of data set: Analgesic activity against acetic acid induced mouse model assessed as reduction in writhing at 20 mg/kg, po by abdominal constriction test. Type of data set: functional. Also noted: scale not given: the % may be the effect or the level left. In short, it runs like this:
as §3

The test system of data set [15] is Mus musculus. Kind of data set: Analgesic activity against acetic acid induced mouse model assessed as number of writhes at 40 mg/kg, po measured after 30 mins by abdominal constriction test. The conditions noted are these: 0.5 h. Type of data set: functional. The method, boiled down:
as §3

Data set [16] has as its system Mus musculus. The data set is described as follows: Analgesic activity against acetic acid induced mouse model assessed as reduction in writhing at 40 mg/kg, po by abdominal constriction test. Type of data set: functional. Also noted: scale not given: the % may be the effect or the level left. The method, boiled down: as §3
The test system of data set [17] is Mus musculus. The data set is described as follows: Analgesic activity against acetic acid induced mouse model assessed as reduction in writhing at 5 mg/kg, po by abdominal constriction test. Also noted: scale not given: the % may be the effect or the level left. It counts as functional.
The subject of data set [18] is Mus musculus. Kind of data set: Analgesic activity against acetic acid induced mouse model assessed as number of writhes at 20 mg/kg, po measured after 30 mins by abdominal constriction test. Type of data set: functional. As to conditions: 0.5 h. In short, it runs like this: as §3

As usually defined, the inhibition is how much of the control response was suppressed. Regarding `Cc1c(CC(=O)NCCO)cc(-c2ccc(S(N)(=O)=O)cc2)n1-c1cccc(F)c1`, the inhibition in data set [1] amounted to 15%.
In general, pIC50 refers to the IC50 on a negative log10 scale, so that one unit is a factor of ten. For orientation: Emax means the maximal effect, on the per cent scale that the assay sets. `Cc1c(CC(=O)NCCO[N+](=O)[O-])cc(-c2ccc(S(N)(=O)=O)cc2)n1-c1cccc(F)c1`: the pIC50 in the data set with Aorta [2] was 5.49; in data set [6], below 5.00. Further, the inhibition in data set [1] came to 45%. In addition, the Activity in the data set on Mus musculus [3] is 21.8; in the data set with Mus musculus [4], 16.7; in the data set on Mus musculus [5], 35.1%; in the data set on Mus musculus [7], 50.3%; in the data set on Mus musculus [9], 19.4; in the data set on Mus musculus [10] it was 42.3%. Moreover, in the data set with Aorta [8], the Emax at 10 µM is 67.5%.
Take `Cc1c(CC(=O)NCCO)cc(-c2ccc(S(N)(=O)=O)cc2)n1-c1ccc(F)cc1`: the inhibition in data set [1] was found to be 18%.
`COc1ccc2cc([C@H](C)C(=O)OCCCCO[N+](=O)[O-])ccc2c1` [NAPROXCINOD]: the Activity with Liver [11] was 28 µM; in the data set with Liver [12], 340.1 µM.
For the compound `Cc1c(CC(=O)NCCO[N+](=O)[O-])cc(-c2ccc(S(N)(=O)=O)cc2)n1-c1ccc(F)cc1`, the negative logarithm of the IC50 (pIC50) is 5.82 in the data set with Aorta [2] and below 5.00 in [6]. In addition, in data set [1], the inhibition amounted to 16%. Besides, the Activity is recorded as 26.7 in the data set on Mus musculus [13]; 53% with Mus musculus [14]; 16.7 with Mus musculus [15]; 18.5 with Mus musculus [4]; 44.9% in the data set on Mus musculus [7]; 50.3% with Mus musculus [16]. Also, the Activity with Mus musculus [17] is given as 20.5%; in the data set with Mus musculus [18], 15.8. In addition, the maximum response (Emax) at 10 µM with Aorta [8] is 74.9%.
